# Most compounds without a hit are left out; they make up all but 2.8% or so of the library.
# T cell modulator: T cell immune modulators affecting CD8 T cell-vesicle binding; response (vesicle binding), % at 7 µM; 2C CD8+ T cell-vesicle binding, flow cytometry; active compounds read low; 330,000 tested, 0.068% active; AID 2052;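 active means response, share of CD8 T cells binding vesicles, and their 90th percentile fluorescence all below set limits, cut at about 80% in these data, passing the limit was not always enough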;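 further: values below 100% mean blocked vesicle binding to the CD8+ T cells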
#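 incubation = binding step 1.5 h, 37 °C, antibody labelling 20 min, ice | test system = 2C mouse CD8+ T cells | read-out basis = percent CD8+ FL2 mean versus row control | controls = Peptide-free naked vesicles (low) and QL9 vesicles with 0.7% DMSO vehicle (high) | detection = flow cytometry of vesicle-bound cells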
# GRIN3A LBD mod: modulates the human NR3A ligand-binding domain | NR3A LBD differential scanning fluorimetry, Tm shift; 0% = protein alone, 100% = glycine-bound protein | Tm shift relative to glycine control, % at 25 µM | 340,000 tested, 2.5% active;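 active means melting temperature shift of at least 10% of the positive control shift, at one fixed dose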
# Rtt109 HAT inh: blocks Candida albicans Rtt109/Vps75 acetyltransferase activity; inhibition, % at 34.9 µM; Q5AAJ8; purified Rtt109/Vps75, ThioGlo CoA-SH fluorescence, 4 h; 330,000 tested, 0.16% active;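 active means inhibition of at least 50% in every replicate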
# Target sequence (Q5AAJ8 whole entry, looked up): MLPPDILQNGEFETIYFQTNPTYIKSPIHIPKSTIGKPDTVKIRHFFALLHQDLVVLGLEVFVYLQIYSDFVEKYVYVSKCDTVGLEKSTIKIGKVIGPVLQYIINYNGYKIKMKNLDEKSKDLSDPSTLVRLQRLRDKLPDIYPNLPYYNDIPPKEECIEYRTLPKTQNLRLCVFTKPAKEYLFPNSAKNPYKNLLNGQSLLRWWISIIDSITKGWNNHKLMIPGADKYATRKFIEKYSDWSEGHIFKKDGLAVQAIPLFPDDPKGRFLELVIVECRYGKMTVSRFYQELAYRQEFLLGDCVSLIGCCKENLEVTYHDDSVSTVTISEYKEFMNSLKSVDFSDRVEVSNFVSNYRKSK
# JMJD2C inh: blocks human GASC-1 demethylase activity. AID 2099. 330,000 tested, 0.069% active. inhibition, % at 2.35 µM. GST-JMJD2C(1-420) H3K9me3 demethylation, DELFIA europium. Q9H3R0;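 active means more than half of a compound's replicate wells show inhibition beyond 50%, single wells judged on their own value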;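 further: signal counts dimethyl H3K9 product captured on neutravidin plate; 0% = median of DMSO wells and 100% = 0.3 times that DMSO median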
# * marks the source's active call; other numbers are inactive results; i = inactive; · = no result given.
SMILES,T cell modulator,GRIN3A LBD mod,Rtt109 HAT inh,JMJD2C inh
O=C(NNC(=O)C1COc2ccccc2O1)c1ccccc1O (stereo not given),·,-1,4,·
COc1ccccc1/C=C/C(=O)Nc1cccc(C(C)=O)c1,572,21*,1,-16
O=C(N/N=C/c1cccs1)c1cccc(S(=O)(=O)Nc2ccc(Cl)cc2)c1,166,28*,2,-1
COc1cccc(N2CCN(C(=O)c3cc(-c4ccccc4)nc4c3cnn4C(C)C)CC2)c1,177,-2,17,13
Cc1ccccc1NC(=S)NC(NC(=O)COc1ccccc1)C(Cl)(Cl)Cl (stereo not given),554,-5,-1,7
CCCN(CC(=O)Nc1ccccc1C)C(=O)c1ccc(S(=O)(=O)N2CCC(C)CC2)cc1,·,-1,13,·
CC1CCN(c2ccc(NC(=O)c3ccc(Br)o3)cc2)CC1,336,30*,-6,7
Nc1cccc(CP(=O)(c2ccccc2)c2ccccc2)c1,306,2,8,0
O=C(Nc1cccc(C(=O)Nc2ccccc2C(=O)O)c1)c1cccc(Cl)c1,109,14*,10,12
CCCCNC(=O)C(=O)N/N=C/c1ccc(OCC(=O)Nc2cccc(OC)c2)c(OC)c1,194,11*,12,-7
CC(C)NC(=O)Nc1ccc2c(c1)C(=O)N([C@H](C)CO)C[C@H](C)[C@@H](CN(C)S(=O)(=O)c1ccccc1)O2,184,0,5,-26
CC(=O)c1ccc(S(=O)(=O)N2CCN(C(=O)CSC(=S)N3CCCC3)CC2)cc1,164,2,3,11
COc1ccc(CS(=O)(=O)CC(C)(O)c2ccccc2)cc1 (stereo not given),184,-1,0,-2
COc1cccc(NC(=O)C(=O)c2cn(CC(=O)N3CCCC3)c3ccccc23)c1,349,0,20,1
O=C(COc1ccc(-c2ccccc2)cc1)N/N=C/c1cc(O)ccc1Br,572,20*,·,-3
COc1cc(/C=C2/SC(=S)NC2=O)ccc1OS(=O)(=O)c1ccc(C)cc1,350,6,39,11
Cc1cccc(NC(=O)CSc2nc3[nH]ncc3c(=O)n2-c2ccccc2)c1,572,·,·,0
O=C(Nc1ccc(-c2nc3ccc(NC(=O)c4cccs4)cc3[nH]2)cc1)c1cccs1,417,30*,-9,-7
COc1ccc(C(=O)OC(C)C(=O)NC2CCCc3ccccc32)cc1OC (stereo not given),255,2,32,·
Cc1noc(C)c1S(=O)(=O)N(C)C[C@H]1Oc2c(NC(=O)C3CCCCC3)cccc2C(=O)N([C@H](C)CO)C[C@@H]1C,179,-1,-5,-4
CC1CCN(S(=O)(=O)c2ccc(C(=O)Nc3ccccc3-c3nc4ccccc4[nH]3)cc2)CC1,194,31*,-8,7
CC(=O)Nc1ccc(NC(=O)CN(c2ccc(C34CC5CC(CC(C5)C3)C4)cc2)S(C)(=O)=O)cc1,248,-1,-2,6
C/C(=N\N1CCN(C2c3ccccc3-c3ccccc32)CC1)c1ccncc1,174,15*,1,1
CCSc1nc2c(c(=O)[nH]c(=O)n2C)n1C/C=C(/C)Cl,104,-1,17,·
CCOc1cc(/C=C(/C#N)C(=O)Nc2ccc(O)cc2)cc(Br)c1O,404,13*,24,2
SMILES,T cell modulator,GRIN3A LBD mod,Rtt109 HAT inh,JMJD2C inh
CCN(CC)CCNc1ccc(C)c2sc3ccc(O)cc3c(=O)c12,·,2,5,·
CCCOc1cccc(C(=O)NCCNC(=O)c2ccco2)c1,170,0,4,15
O=C(Nc1ccc(Oc2ccc(NC(=O)Nc3ccccc3Cl)cc2)cc1)Nc1ccccc1Cl,120,22*,0,13
Cc1cccc(NC2=C(NC(=O)c3ccccc3)C(=O)c3ccccc3C2=O)c1,191,19*,0,2
Cc1cccc(NC(=O)c2ccc(NC(=O)c3ccccc3Br)cc2)c1,371,27*,13,5
O=C1[C@H]2[C@@H](c3ccc(Cl)cc3)N3C(=O)N(c4cccc(F)c4)C(=O)[C@@]3(Cc3ccc(Cl)cc3)[C@H]2C(=O)N1C1CCCCC1,820,14*,-13,-6
COc1ccc(/C=N/Nc2nc(Nc3ccccc3)nc(N3CCCC3)n2)cc1,91,4,2,56
Cc1cc(NCCN2CCOCC2)n2ncc(-c3ccccc3)c2n1,354,13*,1,10
CSc1nc2ccc(NC(=O)c3ccco3)cc2s1,334,4,2,-3
